Measurements as given in ChEMBL document CHEMBL1127746, “Alpha-spirocyclopentyl- and alpha-spirocyclopropyl-gamma-butyrolactones: conformationally constrained derivatives of anticonvulsant and convulsant alpha,alpha-disubstituted gamma-butyrolactones” (J Med Chem, 1994).

Experiments:
[1] = target: GABA-A receptor; anion channel; experiment: Displacement of 35[S]-TBPS from picrotoxinin (GABA-A) receptor of rat neuronal membranes; format: cell membranes, Membrane
Method in brief: (§1)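 Female Sprague-Dawley rat cerebral cortex membranes, washed and held in 50 mM Tris-citrate pH 7.5. 2 nM 35[S]-TBPS in NaBr with test compound, triplicate, 90 min at 25 °C. Filtration and scintillation counting; nonspecific binding with 10 μM TBPS or 100 μM picrotoxinin. IC50 by logistic fit of at least five concentrations; two or three experiments.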

[2] = target: GABA-A receptor; anion channel; experiment: Dissociation constant from displacement of 35[S]-TBPS binding from picrotoxinin (GABA-A) receptor of rat cerebral cortex; format: tissue-based
Method in brief: (§2)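 Saturation binding on rat cerebral cortex membranes in 50 mM Tris-citrate using 1-300 nM 35[S]-TBPS with test compound near its IC50, triplicate, 90 min at 25 °C. Filtration and scintillation counting. Kd and Bmax from Scatchard analysis; two or three experiments.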

[3] = target: T1, GABA-A receptor; anion channel (Rattus norvegicus) (UniProt O09028+P15431+P18506+P18508+P19969+P20236+P23574+P23576+P28471+P28473+P30191+P62813+P63079+P63138+Q91ZM7+Q9ES14); experiment: Maximum Binding affinity for picrotoxinin (GABA-A) receptor of rat cerebral cortex; format: tissue-based; method in brief: as §2
[4] = target: T1, GABA-A receptor; anion channel (Rattus norvegicus); experiment: Percent response relative to current produced by 10 uM GABA in rat hippocampal cells; format: functional, cell-based; details: Hippocampus
[5] = Toxic dose at which 50% of the mice failed the rotarod neurotoxicity test; format: toxicity; details: mouse, in vivo
Method in brief: (§3)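 Female CF-1 mice (6-8 weeks) given test compound ip in 30% PEG, 5-10 mice/dose. Neurotoxicity scored as failure on the rotorod test. TD50 derived by log10 probit analysis of dose-response data.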

[6] = […] dose at which 50% of the mice have clonic convulsions; details: mouse, in vivo; read-out: CD50 (the source's name)
Method in brief: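 Female CF-1 mice, 6-8 weeks old; test compound in 30% PEG given ip at 5-10 mice/dose. Animals observed 30 min for clonic seizures after injection. CD50 derived by log10 probit analysis from the number of animals with clonic seizures.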

[7] = target: T1, GABA-A receptor; anion channel (Rattus norvegicus); experiment: Percent response relative to current produced by 1 uM GABA in rat hippocampal cells; format: functional, cell-based; details: Hippocampus
Method in brief: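 Whole-cell patch clamp of hippocampal neurons cultured from 1-day-old female Sprague-Dawley pups, 10-21 days in culture, held at -30 mV, CsCl-based pipette solution. 1 μM GABA with compound (10 mM or 1 mM) applied 2 s. Current expressed relative to the mean of GABA controls before and after; only ±10% recovery kept; mean ± SEM.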

[8] = Dose at which 50% of the mice failed the rotarod neurotoxicity test; details: mouse, in vivo; method in brief: as §3
[9] = test system: Mus musculus; experiment: Effective dose at which 50% of the mice were protected from clonic seizures induced by pentylenetetrazole (85 mg/kg); format: functional
Method in brief: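 Female CF-1 mice, 6-8 weeks old, dosed ip with test compound in 30% PEG (5-10 mice/dose). Non-convulsant compounds then challenged with PTZ 85 mg/kg given as 0.85% solution in 0.9% NaCl. Mice observed 30 min for seizures.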

[10] = target: GABA-A receptor; anion channel; experiment: Inhibition of 35[S]-TBPS binding to GABA-A (picrotoxin) receptor of rat neuronal membranes; format: cell membranes, Membrane; method in brief: as §1
[11] = target: T1, GABA-A receptor; anion channel (Rattus norvegicus); experiment: Percent response relative to current produced by 1 uM GABA in rat hippocampal cells; details: Hippocampus

SMILES	IC50 [1]	Kd [2]	Bmax (pM (mg of protein)-1) [3]	Response [4]	TD50 [5]	TD50 [6]	Response [7]	TD50 [8]	ED50 [9]	IC50 [10]	Response [11]
CC1(C)CCCC12CCOC2=O (stereo not drawn)	360 nM	41.8 nM	1	327%	10 mg/kg	–	–	–	–	–	–
C[C@H]1CC[C@H](C)C12CCOC2=O	200 nM	35.6 nM	1.04	–	–	198 mg/kg	80%	–	–	–	–
C[C@@H]1CC[C@H](C)C12CCOC2=O (stereo partly drawn)	780 nM	38.5 nM	0.54	198%	–	–	–	> 500 mg/kg	–	–	–
CCC1(C)CCOC1=O (stereo not drawn)	2280 nM	80.7 nM	1.27	170%	–	–	–	–	–	–	–
C[C@@H]1CC12CCOC2=O (stereo partly drawn)	3410 nM	40.4 nM	1.14	48%	> 500 mg/kg	–	–	–	259 mg/kg	–	–
CC1(C)CC12CCOC2=O (stereo not drawn)	1140 nM	35.4 nM	0.86	–	–	–	247%	254 mg/kg	221 mg/kg	–	–
CC1CCCC12CCOC2=O (stereo not drawn)	680 nM	39.5 nM	0.93	252%	> 500 mg/kg	–	–	–	–	–	–
CC(C)C1(C)CCOC1=O (stereo not drawn)	740 nM	47 nM	0.99	–	–	–	116%	–	–	–	–
CC1(C)CCOC1=O	–	–	–	41%	> 500 mg/kg	–	–	–	> 500 mg/kg	9200 nM	–
CC(C)C1(C(C)C)CCOC1=O	220 nM	33.4 nM	1.49	328%	–	137 mg/kg	–	–	–	–	–
CCC1(C(C)(C)C)CCOC1=O (stereo not drawn)	310 nM	46.8 nM	1.54	–	–	133 mg/kg	47%	–	–	–	–
O=C1OCCC12CC2	–	–	–	62%	> 500 mg/kg	–	–	–	–	> 10000 nM	–
O=C1OCCC12CCCC2	810 nM	48.8 nM	1.04	–	–	–	–	–	385 mg/kg	–	220%
CCC1(CC)CCOC1=O	750 nM	37.2 nM	1.51	301%	–	–	–	–	–	–	–
CCC1(C(C)C)CCOC1=O (stereo not drawn)	240 nM	35.2 nM	1.5	222%	> 300 mg/kg	–	–	–	169 mg/kg	–	–
C[C@H]1CC12CCOC2=O (stereo partly drawn)	7170 nM	44.1 nM	1.27	149%	> 300 mg/kg	–	–	–	210 mg/kg	–	–
